Activity calls are given as the source filed them. No cut-off for these calls is given here.
Assays:
[1] = molecular target: T1, Amyloid-beta precursor protein (Homo sapiens, UniProt P05067); assay: Inhibition of amyloid beta (1 to 42) (unknown origin) assessed as fibril formation at 10 uM incubated with agitation for 1 min every hr measured over 80 hrs by thioflavin-T assay relative to control; parameters: scale not given: the % may be the effect or the level left
[2] = molecular target: T1, Amyloid-beta precursor protein; assay: Inhibition of amyloid beta (1 to 42) fibrillization (unknown origin) at 12.5 to 25 uM incubated with agitation for 1 min every hr measured over 80 hrs by transmission electron microscopy
How it was run: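 End-point Aβ(1–42) products after 80 h ThT incubation (50 µM peptide, 37 °C) with 12.5 or 25 µM compound were applied to Formvar carbon-coated copper grids for 5 min. Grids were water-washed and stained with 2% uranyl acetate. Imaging was by TEM at 120 kV.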

SH-SY5Y [3] = assay: Neuroprotective activity against amyloid beta (1 to 42 residues) induced cytotoxicity in human SH-SY5Y cells assessed as protection against amyloid beta (1 to 42 residues) induced decrease in cell viability after 24 hrs by LDH assay; type: functional, cell-based
How it was run: (§1)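 SH-SY5Y cells (DMEM/F12, 5% FBS, 37 °C, 5% CO2) were seeded at 10,000 cells/well for 24 h, then switched to serum-free medium. Cells received 10 µL end-point Aβ(1–42) ThT-assay product (peptide co-incubated with compound) for 24 h. Cleared medium was incubated with LDH substrate 30 min at room temperature, dark, and read at 490 nm. Cell-free background was subtracted; 2% Triton X-100 lysis set 100% cytotoxicity. Triplicate.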

SH-SY5Y [4] = assay: Neuroprotective activity against amyloid beta (1 to 42 residues) induced cytotoxicity in human SH-SY5Y cells assessed as protection against amyloid beta (1 to 42 residues) induced decrease in cell viability at 0.01 uM after 24 hrs by LDH assay relative to control; type: functional; how it was run: as §1
Caenorhabditis elegans [5] = assay: Protection against amyloid beta aggregation-induced paralysis in Caenorhabditis elegans CL4176 assessed as survival rate of worms at 40 uL pretreated with compound at 16 degC for 20 hrs followed by raising temperature to 25 degC and measured at 26 hrs relative to control; type: functional
How it was run: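 About 130 eggs of transgenic C. elegans CL4176 (muscle myo-3p::Aβ(1–42)) were grown at 16 °C on NGM plates with E. coli OP50. Plates were pretreated with 40 µL of a 6.27 mM compound solution; nematode growth medium served as buffer control. Temperature was raised to 25 °C at L4. Unparalysed worms (~100–130 per condition) were counted every 2 h. Five trials.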

[6] = molecular target: T1, Amyloid-beta precursor protein; assay: Disaggregation of amyloid beta (1 to 42 residues) (unknown origin) preformed fibrils up to 100 uM measured on day 14 by Western blot analysis
How it was run: (§2)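 Preformed Aβ(1–42) fibrils incubated with compound at 0, 25, 50 or 100 μM for 0 or 14 days. Samples (20 μL plus SDS sample buffer) run on native 13% Tris-tricine gel without SDS, transferred to nitrocellulose at 250 mA for 75 min at 4 °C, blocked in 5% milk, probed with 4G8 and 6E10 plus anti-mouse IgG, ECL detection.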

[7] = molecular target: T1, Amyloid-beta precursor protein; assay: Inhibition of amyloid beta (1 to 42) (unknown origin) assessed as fibril formation up to 100 uM incubated with agitation for 1 min every hr measured over 80 hrs by thioflavin-T assay
How it was run: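 Synthetic Aβ(1–42) was dissolved in DMSO and diluted to 50 µM in 20 mM phosphate buffer, pH 7.4 (1.5% final DMSO), with 5 µM ThT. Compound was added at 0.01–100 µM and samples were held at 37 °C, agitated 1 min hourly. Fluorescence (ex 442, em 485 nm) was read over 80 h. Background-subtracted 80 h signal was normalized to Aβ alone and fit to Y=100/(1+10^(X−LogIC50)). Triplicate, SEM.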

[8] = molecular target: T1, Amyloid-beta precursor protein; assay: Inhibition of amyloid beta (1 to 42) fibrillization (unknown origin) incubated with agitation for 1 min every hr measured over 80 hrs by thioflavin-T assay
SH-SY5Y [9] = assay: Neuroprotective activity against preformed amyloid beta (1 to 42 residues) fibril induced cytotoxicity in human SH-SY5Y cells assessed as protection against amyloid beta (1 to 42 residues) induced decrease in cell viability at 25 uM after 24 hrs by LDH assay; type: functional, cell-based
How it was run: (§3)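 Preformed fibrils: 0.1 mg Aβ(1–42) in 6 µL DMSO was diluted into 880 µL 20 mM PB pH 7.4 and shaken ≥4 days. Fibrils were then held with 0, 25, 50 or 100 µM compound. SH-SY5Y cells in serum-free medium received 10 µL sample for 24 h. LDH release was read at 490 nm, background-subtracted, and normalized to 2% Triton X-100 lysis as 100%.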

[10] = molecular target: T1, Amyloid-beta precursor protein; assay: Disaggregation of amyloid beta (1 to 42 residues) (unknown origin) preformed fibrils at 100 uM measured on day 14 by transmission electron microscopy
How it was run: (§4)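 Aβ(1–42) made by Fmoc solid-phase synthesis and HPLC-purified. Fibrils preformed by dissolving 0.1 mg peptide in DMSO, diluting in 20 mM PB pH 7.4, and shaking for at least 4 days. Fibrils mixed with compound (100 μM), sampled at time 0 or after 14 days, placed on carbon-coated grids, stained with 2% uranyl acetate and imaged by TEM at 120 kV.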

[11] = molecular target: T1, Amyloid-beta precursor protein; assay: Inhibition of amyloid beta (1 to 42) (unknown origin) assessed as fibril formation at 3.1 uM incubated with agitation for 1 min every hr measured over 80 hrs by thioflavin-T assay relative to control; parameters: scale not given: the % may be the effect or the level left
How it was run: (§5)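 Synthetic Aβ(1–42) taken up in DMSO, diluted to 50 μM in 20 mM PB pH 7.4 (final DMSO 1.5%) with 5 μM ThT, compound 0.01–100 μM. Incubated at 37 °C with 1 min agitation hourly for 80 h. ThT read at ex 442/em 485 nm. The 80 h signal, buffer-subtracted, normalized to Aβ alone. Independent triplicates, SEM; IC50 fitted to Y=100/(1+10^(X−LogIC50)).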

SH-SY5Y [12] = assay: Neuroprotective activity against amyloid beta (1 to 42 residues) induced cytotoxicity in human SH-SY5Y cells assessed as protection against amyloid beta (1 to 42 residues) induced decrease in cell viability at 25 uM after 24 hrs by LDH assay relative to control; type: functional; how it was run: as §1
[13] = molecular target: T1, Amyloid-beta precursor protein; assay: Inhibition of amyloid beta (1 to 42) (unknown origin) assessed as fibril formation at 100 uM incubated with agitation for 1 min every hr measured over 80 hrs by thioflavin-T assay relative to control; parameters: scale not given: the % may be the effect or the level left; how it was run: as §5
[14] = molecular target: T1, Amyloid-beta precursor protein; assay: Disaggregation of amyloid beta (1 to 42 residues) (unknown origin) preformed fibrils at 100 uM measured immediately by transmission electron microscopy; how it was run: as §4
SH-SY5Y [15] = assay: Neuroprotective activity against preformed amyloid beta (1 to 42 residues) fibril induced cytotoxicity in human SH-SY5Y cells assessed as protection against amyloid beta (1 to 42 residues) induced cell viability at 100 uM after 24 hrs by LDH assay (reference value: 17%); type: functional; how it was run: as §3
[16] = molecular target: T1, Amyloid-beta precursor protein; assay: Inhibition of amyloid beta (1 to 42) (unknown origin) assessed as fibril formation at 25 uM incubated with agitation for 1 min every hr measured over 80 hrs by thioflavin-T assay relative to control; parameters: scale not given: the % may be the effect or the level left; how it was run: as §5
SH-SY5Y [17] = assay: Neuroprotective activity against preformed amyloid beta (1 to 42 residues) fibril induced cytotoxicity in human SH-SY5Y cells assessed as protection against amyloid beta (1 to 42 residues) induced cell viability at 50 uM after 24 hrs by LDH assay (reference value: 17%); type: functional; how it was run: as §3
Caenorhabditis elegans [18] = assay: Protection against amyloid beta aggregation-induced paralysis in Caenorhabditis elegans CL4176 assessed as median survival time of worms at 40 uL pretreated with compound at 16 degC for 20 hrs followed by raising temperature to 25 degC (reference value: 42.2 hrs); type: functional
[19] = molecular target: T1, Amyloid-beta precursor protein; assay: Disaggregation of amyloid beta (1 to 42 residues) (unknown origin) preformed fibrils incubated with agitation for 1 min every hr measured over 80 hrs by thioflavin-T assay
How it was run: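 Preformed Aβ(1–42) fibrils (25 μM; peptide in DMSO diluted into 20 mM PB pH 7.4, shaken at least 4 days) mixed with compound at 0–100 μM and 5 μM ThT. Incubated at 37 °C with 1 min agitation hourly. Fluorescence read at ex 442/em 485 nm, buffer background subtracted. Final signal normalized to fibrils alone; triplicate; IC50 fitted to Y=100/(1+10^(X−LogIC50)).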

[20] = molecular target: T1, Amyloid-beta precursor protein; assay: Disaggregation of amyloid beta (1 to 42 residues) (unknown origin) preformed fibrils up to 100 uM measured immediately by Western blot analysis; how it was run: as §2

T1 sequence (P05067 whole entry): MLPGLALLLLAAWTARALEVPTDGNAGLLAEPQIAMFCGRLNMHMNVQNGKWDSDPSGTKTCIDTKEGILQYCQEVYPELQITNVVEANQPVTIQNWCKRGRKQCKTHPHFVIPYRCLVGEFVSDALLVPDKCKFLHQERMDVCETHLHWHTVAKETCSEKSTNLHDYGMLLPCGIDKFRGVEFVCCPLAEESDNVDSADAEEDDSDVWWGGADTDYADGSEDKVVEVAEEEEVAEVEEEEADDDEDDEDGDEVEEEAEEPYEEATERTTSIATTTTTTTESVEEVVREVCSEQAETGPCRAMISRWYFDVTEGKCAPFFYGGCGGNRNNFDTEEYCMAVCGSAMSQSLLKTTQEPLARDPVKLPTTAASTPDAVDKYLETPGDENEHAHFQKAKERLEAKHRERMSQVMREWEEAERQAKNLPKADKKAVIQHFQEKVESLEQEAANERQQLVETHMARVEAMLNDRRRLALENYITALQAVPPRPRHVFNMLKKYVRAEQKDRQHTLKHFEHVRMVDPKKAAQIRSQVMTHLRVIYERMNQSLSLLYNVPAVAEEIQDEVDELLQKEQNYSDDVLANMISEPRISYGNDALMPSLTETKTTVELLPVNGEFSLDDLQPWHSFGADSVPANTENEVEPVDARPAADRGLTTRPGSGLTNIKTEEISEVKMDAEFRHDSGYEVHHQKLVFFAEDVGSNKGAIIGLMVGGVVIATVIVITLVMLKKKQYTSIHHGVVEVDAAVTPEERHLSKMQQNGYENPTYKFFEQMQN

O=C(/C=C/c1ccc(O)c(O)c1)NCCCCc1cn(Cc2ccc(-c3ccc(Cn4cc(CCCCNC(=O)/C=C/c5ccc(O)c(O)c5)nn4)cc3)cc2)nn1
Activity [1]: 61.8%

O=C(/C=C/c1ccc(O)c(O)c1)O[C@H](Cc1ccc(O)c(O)c1)C(=O)O
Activity [1]: 79.1%

O=C(/C=C/c1ccc(O)c(O)c1)NCc1cn(Cc2ccc(Cn3cc(CNC(=O)/C=C/c4ccc(O)c(O)c4)nn3)cc2)nn1
Activity [1]: 76.5%

O=C(/C=C/c1ccc(O)c(O)c1)NCCOCCOCCOCCOCCNC(=O)/C=C/c1ccc(O)c(O)c1
Activity [1]: 61.8% | inhibition [2]: inactive

O=C(/C=C/c1ccc(O)c(O)c1)NCCOCCOCCNC(=O)/C=C/c1ccc(O)c(O)c1
Activity [1]: 64.7% | inhibition [2]: inactive

C#CCCCNC(=O)/C=C/c1ccc(O)c(O)c1
Activity [1]: 135%

O=C(/C=C/c1ccc(O)c(O)c1)NCc1cn(Cc2ccc(-c3ccc(Cn4cc(CNC(=O)/C=C/c5ccc(O)c(O)c5)nn4)cc3)cc2)nn1
Activity [1]: 88.2%

O=C(/C=C/c1ccc(O)c(O)c1)O[C@H](Cc1ccc(O)c(O)c1)C(=O)NCc1cn(Cc2ccc(-c3ccc(Cn4cc(CNC(=O)[C@@H](Cc5ccc(O)c(O)c5)OC(=O)/C=C/c5ccc(O)c(O)c5)nn4)cc3)cc2)nn1
Activity [1]: 65.1%

O=C(/C=C/c1ccc(O)c(O)c1)NCCCc1cn(Cc2ccc(-c3ccc(Cn4cc(CCCNC(=O)/C=C/c5ccc(O)c(O)c5)nn4)cc3)cc2)nn1
Activity [1]: 112%

O=C(/C=C/c1ccc(O)c(O)c1)NCCCNC(=O)/C=C/c1ccc(O)c(O)c1
Activity (SH-SY5Y [3]): Dose-dependent effect | Activity (SH-SY5Y [4]): 19% | fold change (FC) (Caenorhabditis elegans [5]): 2.5 | Activity [6]: Active | inhibition [7]: Active | IC50 [8]: 4.9 µM | inhibition [8]: Dose-dependent effect | Activity (SH-SY5Y [9]): inactive | Activity [10]: Active | Activity [11]: 60% | Activity (SH-SY5Y [12]): 34% | Activity [13]: 1% | Activity [14]: inactive | Activity [1]: 52.9% | Activity (SH-SY5Y [15]): 9% | Activity [16]: 8% | Activity (SH-SY5Y [17]): 12% | MST (Caenorhabditis elegans [18]): 27.3 h | Activity [19]: Dose-dependent effect | IC50 [19]: 4.2 µM | inhibition [2]: Active | Activity [20]: inactive

O=C(/C=C/c1ccc(O)c(O)c1)NCCOCCOCCOCCNC(=O)/C=C/c1ccc(O)c(O)c1
Activity [1]: 79.4% | inhibition [2]: inactive

O=C(/C=C/c1ccc(O)c(O)c1)NCCOCCOCCOCCOCCOCCNC(=O)/C=C/c1ccc(O)c(O)c1
Activity [1]: 67.6% | inhibition [2]: inactive

C#CCNC(=O)[C@@H](Cc1ccc(O)c(O)c1)OC(=O)/C=C/c1ccc(O)c(O)c1
Activity [1]: 107%

COc1cc(/C=C/C(=O)CC(=O)/C=C/c2ccc(O)c(OC)c2)ccc1O [CURCUMIN]
Activity (SH-SY5Y [3]): Dose-dependent effect | Activity (SH-SY5Y [4]): inactive | inhibition [8]: Dose-dependent effect | Activity (SH-SY5Y [12]): 20% | MST (Caenorhabditis elegans [18]): 25.7 h | inhibition [2]: Active

O=C(O)/C=C/c1ccc(O)c(O)c1 [CAFFEIC ACID]
Activity (SH-SY5Y [3]): Dose-dependent effect | Activity (SH-SY5Y [4]): 5% | IC50 [8]: 15.6 µM | inhibition [8]: Dose-dependent effect | Activity (SH-SY5Y [12]): 20% | Activity [1]: 91.2% | MST (Caenorhabditis elegans [18]): 26.3 h | inhibition [2]: Active

O=C(/C=C/c1ccc(O)c(O)c1)CC(=O)/C=C/c1ccc(O)c(O)c1
Activity [1]: 11.5%

C#CCNC(=O)/C=C/c1ccc(O)c(O)c1
Activity [1]: 79.4%

C#CCCCCNC(=O)/C=C/c1ccc(O)c(O)c1
Activity [1]: 67.6%

From ChEMBL document CHEMBL4265933, “Rationally designed divalent caffeic amides inhibit amyloid-β fibrillization, induce fibril dissociation, and ameliorate cytotoxicity” (Eur J Med Chem, 2018)
